Screens from PubChem.
hERG protect – hERG rescue from dofetilide block, primary screen, cell-based, CHO-hERG, FluxOR thallium flux, dofetilide IC70; activation (rescue from dofetilide block), less the hit threshold, % at 10 µM; hit rate 0.51% among 310,000; dofetilide IC70 present;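 active = activation above the mean of controls blocked by dofetilide plus 5 SD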;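 also: thallium influx through hERG after potassium depolarization seen as dye fluorescence rise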
KCNK9 block – KCNK9 potassium channel inhibitors, primary screen, HEK293 cells, thallium flux | hit rate 1.2% among 310,000 | B-score at 10 µM | FluxOR thallium flux fluorescence; stronger effect = lower value | Potassium channel subfamily K member 9 (Homo sapiens), Q9NPC2;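 active = ratio B-score over 3 SD below the library mean, with starting fluorescence within 5 SD of its mean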;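 also: negative B-score means less thallium flux so channel inhibition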
KCNQ1 pot – potentiators or activators of KCNQ1 channel, primary screen, cell-based, thallium flux, high-throughput. CHO-K1 KCNQ1, thallium flux FluxOR fluorescence; stronger effect = higher value. B-score at 10 µM. hit rate 0.35% among 310,000. AID 2648, 2010;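 active = fluorescence ratio B-score, a plate-corrected score, at least three library SD, with initial intensity B-score within 5 SD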
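Doses: Single concentration per compound, DMSO matched to controls | Test system: KCNQ1-transfected CHO-K1 cells | Timing: 90 min dye loading and 20 min compound exposure, both at room temperature | Measured by: Kinetic FluxOR thallium fluorescence, 10-s 1-Hz baseline, 110-s post-stimulus read | Medium: Assay buffer with matched DMSO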
Kir21 inh – inhibitors of mouse Kir2.1 inward-rectifier potassium channel; Inward rectifier potassium channel 2 (Mus musculus), P35561; HEK293-Kir2.1, FluxOR thallium flux fluorescence; stronger effect = lower value; AID 1672, 2009; B-score at 10 µM; hit rate 0.85% among 310,000;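 active = fluorescence ratio B-score at or below minus 3 SD of library scores, with starting-brightness B-score within 2 SD, cut at about -4.2 in these data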;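 also: channel flux triggered by added potassium and thallium sulfate stimulus; B-score of peak minus minimum fluorescence over baseline after thallium stimulus; more negative B-score means stronger Kir2.1 block with less thallium influx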
KCNQ1 inh – inhibitors of human KCNQ1 channel, primary screen, cell-based, thallium flux, high-throughput. B-score at 10 µM. CHO-K1 KCNQ1, FluxOR thallium flux fluorescence; stronger effect = higher value. Potassium voltage-gated channel subfamily KQT member 1 (Homo sapiens), P51787. hit rate 1.3% among 310,000. AID 2642, 2010;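 active = compounds whose thallium flux B-score, printed positive for inhibition, exceeds three library SD while starting fluorescence stays within three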;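 also: channel opened by potassium depolarization with thallium stimulus after 20 min compound exposure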
KCNK3 inh – human KCNK3 channel inhibitors, primary screen, CHO cells, FluxOR thallium flux, B-score; AID 602410, 2012; hit rate 0.84% among 340,000; FluxOR fluorescence; stronger effect = lower value; B-score at 10 µM; Potassium channel subfamily K member 3 (Homo sapiens), O14649;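 active = B-score under library mean minus 4 SD, starting fluorescence ratio at most library mean plus 5 SD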;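 also: more negative B-score means stronger inhibition of thallium flux through KCNK3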
* = called active by the depositor. Most compounds without a hit are left out; they make up all but 3.8% or so of the library.

`Cc1ccc(S(=O)(=O)Nc2ccc3nc(C)sc3c2)cc1` gave hERG protect -10, KCNK9 block inactive, KCNQ1 pot inactive, Kir21 inh 0.34, KCNQ1 inh inactive and KCNK3 inh inactive.
Screening COC(=O)c1sc(S(=O)(=O)Nc2c(C)nn(C)c2C)c(C(=O)OC)c1C returned KCNK3 inh inactive.
`Cc1ccc(C(=O)C(c2ccccc2)N2Cc3ccccc3C2=N)cc1` (stereo not given) gave hERG protect -17, KCNK9 block inactive, KCNQ1 pot inactive, Kir21 inh -8.3*, KCNQ1 inh 11* and KCNK3 inh inactive.
`N#CC(c1ccccc1)N(CCCCl)C(=O)c1ccccc1` (stereo not given) gave hERG protect -7, KCNK9 block inactive, KCNQ1 pot inactive, Kir21 inh -4.6*, KCNQ1 inh inactive and KCNK3 inh inactive.
Cc1cc(C)nc(NC(=O)c2cc(-c3ccc(C)s3)nc3ccccc23)c1 was read as hERG protect -5, KCNK9 block inactive, KCNQ1 pot inactive, Kir21 inh 2.5, KCNQ1 inh 6* and KCNK3 inh inactive.
For C[C@H](CO)N1C[C@H](C)[C@@H](CN(C)Cc2ccncc2)Oc2c(NC(=O)Cc3ccccc3)cccc2C1=O the results were KCNK3 inh -11*.
For OC(CNCC1(N2CCCCC2)CCCCC1)COc1ccc(Cl)cc1Cl (stereo not given) the results were hERG protect -9, KCNK9 block inactive, KCNQ1 pot inactive, Kir21 inh -9.3*, KCNQ1 inh inactive and KCNK3 inh inactive.
For O=C(Nc1ccc(F)cc1)Nc1ccccc1NS(=O)(=O)c1cccs1 the results were hERG protect -11, KCNK9 block inactive, KCNQ1 pot inactive, Kir21 inh -0.1, KCNQ1 inh inactive and KCNK3 inh inactive.
`CN(Cc1cnccn1)Cc1nc(Cc2ccccc2F)no1` gave hERG protect 28*, KCNK9 block inactive, KCNQ1 pot inactive, Kir21 inh -3.1, KCNQ1 inh inactive and KCNK3 inh inactive.
`O=C(NNC(=S)Nc1ccc(F)cc1)c1cccc([N+](=O)[O-])c1` gave hERG protect -13, KCNK9 block inactive, KCNQ1 pot inactive, Kir21 inh 0.01, KCNQ1 inh inactive and KCNK3 inh inactive.
Screening CC(C)(C)c1ccccc1OCCOCCNCc1ccccc1 returned hERG protect -7, KCNK9 block inactive, KCNQ1 pot inactive, Kir21 inh -9.3*, KCNQ1 inh inactive and KCNK3 inh inactive.
For CCOC(=O)c1c(C)n(C)c2ccc(O)c(CN3CCC(C)CC3)c12 the results were hERG protect -13, KCNK9 block inactive, KCNQ1 pot inactive, Kir21 inh -2.7, KCNQ1 inh inactive and KCNK3 inh inactive.
Screening CCc1c(C(=O)Nc2cc(C(=O)OC)ccc2C)csc1C returned hERG protect -13, KCNK9 block inactive, KCNQ1 pot inactive, Kir21 inh -0.32, KCNQ1 inh inactive and KCNK3 inh inactive.
`CC(C)C[C@H](N)c1cn([C@@H](Cc2ccc(O)cc2)C(=O)N2CCNCC2)nn1` gave hERG protect -6, KCNK9 block inactive, KCNQ1 pot inactive, Kir21 inh 0.35, KCNQ1 inh inactive and KCNK3 inh inactive.
For O=S(=O)(Nc1ccncc1)c1ccc(Cl)c(Cl)c1 the results were hERG protect -12, KCNK9 block inactive, KCNQ1 pot inactive, Kir21 inh 0.12, KCNQ1 inh inactive and KCNK3 inh inactive.
`CCN1CCN(CCOc2ccccc2-c2ccccc2)CC1` gave hERG protect -5, KCNK9 block inactive, KCNQ1 pot inactive, Kir21 inh -5.3*, KCNQ1 inh inactive and KCNK3 inh inactive.
CCOc1ccccc1/C=C(\C#N)C1=CCCC1 was read as hERG protect -1, KCNK9 block inactive, KCNQ1 pot inactive, Kir21 inh -0.91, KCNQ1 inh inactive and KCNK3 inh inactive.
CCOC(=O)c1c(C)n(-c2ccccc2)c2ccc(O)c(CN(C)C)c12 was read as hERG protect -17, KCNK9 block inactive, KCNQ1 pot inactive, Kir21 inh -4.7*, KCNQ1 inh inactive and KCNK3 inh inactive.
`Cn1c2ccccc2c(=O)c2ccc(NCCc3cccs3)cc21` gave KCNK3 inh -9.1*.
Screening O=C(Cn1cccc1C(=O)c1ccccc1)NCc1cccc(Cl)c1 returned hERG protect -2, KCNK9 block inactive, KCNQ1 pot inactive, Kir21 inh -1.1, KCNQ1 inh inactive and KCNK3 inh inactive.
`COc1ccc(C(=O)CCS(=O)(=O)c2ccc(C)cc2)cc1OC` gave hERG protect -7, KCNK9 block inactive, KCNQ1 pot 8*, Kir21 inh -2.2, KCNQ1 inh inactive and KCNK3 inh inactive.
Screening Cc1nnc(SCCCN2C(=O)c3ccccc3C2=O)o1 returned hERG protect -11, KCNK9 block inactive, KCNQ1 pot inactive, Kir21 inh -1.4, KCNQ1 inh inactive and KCNK3 inh inactive.
For COC(=O)C(CCSC)NC(=O)C12CC3CC(CC(C3)C1)C2 (stereo not given) the results were hERG protect 0, KCNK9 block inactive, KCNQ1 pot inactive, Kir21 inh 0.85, KCNQ1 inh inactive and KCNK3 inh inactive.
Screening CNC(=S)Nc1ccc(C)cc1 returned hERG protect -5, KCNK9 block inactive, KCNQ1 pot inactive, Kir21 inh 1.2, KCNQ1 inh inactive and KCNK3 inh inactive.
For Cc1cc(-c2ccc(C)c(S(=O)(=O)NCc3ccc(OC(C)C)cc3)c2)on1 the results were hERG protect -5, KCNK9 block inactive, KCNQ1 pot inactive, Kir21 inh -1.7, KCNQ1 inh inactive and KCNK3 inh inactive.
`O=C(Nc1ccccn1)c1cc(-c2cccnc2)nc2ccc(Br)cc12` gave hERG protect -13, KCNK9 block -6.9*, KCNQ1 pot inactive, Kir21 inh -0.4, KCNQ1 inh inactive and KCNK3 inh inactive.
